Measurements reported in ChEMBL document CHEMBL4732051, “The discovery of potent small molecule activators of human STING” (Eur J Med Chem, 2021).

Experiments:
Type in all cases: cell-based
[1] = target: T1, Stimulator of interferon genes protein (Homo sapiens, UniProt Q86WV6); assay: Activation of wild-type human STING expressed in HEK293T cells assessed as IRF3 reporter activation at 10 uM measured after 20 hrs by luciferase reporter gene assay
Outline: (§1)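 HEK293T-hSTING cells carrying a secreted luciferase reporter under an IRF-inducible promoter, made by blasticidin selection and clonal selection; parental HEK293T-luciferase cells as control. 5 x 10^5 cells per well treated at a single concentration. Supernatant luciferase read after 20 h by Quanti-Luc, as % activation relative to a positive-control agonist.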

[2] = target: T1, Stimulator of interferon genes protein; assay: Activation of wild-type human STING expressed in HEK293T cells assessed as IRF3 reporter activation at 20 uM measured after 20 hrs by luciferase reporter gene assay; conditions: filed as activator; outline: as §1
[3] = target: T1, Stimulator of interferon genes protein; assay: Activation of wild-type human STING expressed in HEK293T cells assessed as IRF3 reporter activation at 1 uM measured after 20 hrs by luciferase reporter gene assay; outline: as §1
[4] = target: T1, Stimulator of interferon genes protein; assay: Activation of wild-type human STING expressed in HEK293T cells assessed as IRF3 reporter activation at 100 uM measured after 20 hrs by luciferase reporter gene assay; outline: as §1
[5] = target: T1, Stimulator of interferon genes protein; assay: Activation of wild-type human STING expressed in HEK293T cells assessed as IRF3 reporter activation at 50 uM measured after 20 hrs by luciferase reporter gene assay; outline: as §1

T1 sequence (Q86WV6 whole entry): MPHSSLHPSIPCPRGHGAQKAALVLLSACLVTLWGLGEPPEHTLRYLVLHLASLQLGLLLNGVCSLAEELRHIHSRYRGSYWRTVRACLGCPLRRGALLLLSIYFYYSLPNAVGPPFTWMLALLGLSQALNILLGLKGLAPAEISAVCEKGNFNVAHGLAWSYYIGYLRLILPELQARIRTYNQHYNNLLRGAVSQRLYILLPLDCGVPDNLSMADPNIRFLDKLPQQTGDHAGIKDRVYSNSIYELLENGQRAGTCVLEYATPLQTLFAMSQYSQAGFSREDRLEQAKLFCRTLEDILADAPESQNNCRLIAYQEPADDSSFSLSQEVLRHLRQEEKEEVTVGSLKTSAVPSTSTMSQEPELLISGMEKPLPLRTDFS

## O=C(NCc1c(F)cc(F)cc1F)c1cnc2c(c1)N(Cc1cc(F)cc(F)c1)C(=O)CC2
[1]; filed as activator
  Activity: 58%

## CC1(O)C(=O)N(Cc2c(F)cccc2Cl)c2cc(C(=O)NCc3c(F)cc(F)cc3F)ccc21 (racemic)
[2]
  Activity: 67%

## CC1Oc2ccc(C(=O)NCc3c(F)cc(F)cc3F)cc2N(Cc2cc(F)cc(F)c2)C1=O (racemic)
[3]; filed as activator
  Activity: 95%

## O=C(NCc1ccco1)c1ccc2c(c1)N(Cc1ccccc1)C(=O)CS2
[1]
  Activity: 27%

## CN1C(=O)C(C)(Cc2ccccc2)c2cc(C(=O)NCc3ccco3)ccc21 (stereo unspecified)
[1]
  Activity: -1%

## O=C(NCc1ccco1)c1ccc2c(c1)N(Cc1c(F)cccc1Cl)C(=O)C21CC1
[1]
  Activity: 6%

## O=C(NCc1c(F)cc(F)cc1F)c1ccc2c(n1)N(Cc1cc(F)cc(F)c1)C(=O)CC2
[3]
  Activity: 5%

## O=C(NCc1c(F)cc(F)cc1F)c1ccc2c(c1)N(Cc1c(F)cccc1Cl)C(=O)CC2
[3]; filed as activator
  Activity: 107%

## CC1Cc2ccc(C(=O)NCc3c(F)cc(F)cc3F)cc2N(Cc2c(F)cccc2Cl)C1=O (racemic)
[3]; filed as activator
  Activity: 92%

## O=C(NCc1ccco1)c1ccc2c(c1)N(Cc1c(F)cccc1Cl)C(=O)CO2
[1]
  Activity: 30%

## O=C(NCc1ccco1)c1ccc2c(c1)N(Cc1c(F)cccc1Cl)C(=O)C[S+]2[O-] (stereo unspecified)
[4]
  Activity: 7%

## O=C(NCc1ccco1)c1ccc2c(c1)N(Cc1c(F)cccc1Cl)C(=O)CC2
[1]; filed as activator
  Activity: 105%

## COC1(C)C(=O)N(Cc2c(F)cccc2Cl)c2cc(C(=O)NCc3c(F)cc(F)cc3F)ccc21 (racemic)
[3]
  Activity: 20%

## O=C(NCc1ccco1)c1ccc2c(c1)N(Cc1ccccc1F)C(=O)C2=O
[5]
  Activity: 0%

## O=C(NCc1c(F)cc(F)cc1F)c1cnc2c(c1)N(Cc1cc(F)cc(F)c1)C(=O)CO2
[3]
  Activity: 3%

## O=C(NCc1ccco1)c1ccc2ccn(Cc3ccccc3)c2c1
[1]
  Activity: -1%

## CC1Oc2ncc(C(=O)NCc3c(F)cc(F)cc3F)cc2N(Cc2cc(F)cc(F)c2)C1=O (racemic)
[3]
  Activity: 6%

## O=C(NCc1c(F)cc(F)cc1F)c1ccc2c(c1)N(C(=O)c1c(F)cccc1Cl)CCO2
[1]
  Activity: 26%

## O=C(NCc1ccco1)c1ccc2[nH]c(=O)n(Cc3ccccc3Cl)c2c1
[1]
  Activity: -1%

## O=C(NCc1ccco1)c1ccc2c(c1)N(Cc1ccccc1)C(=O)CCO2
[1]
  Activity: -1%

## CC1(C)CC(=O)N(Cc2cc(F)cc(F)c2)c2cc(C(=O)NCc3c(F)cc(F)cc3F)ccc21
[3]; filed as activator
  Activity: 102%

## CC1(C)C(=O)N(Cc2ccccc2F)c2cc(C(=O)NCc3ccco3)ccc21
[1]; filed as activator
  Activity: 73%

## CC1(C#N)C(=O)N(Cc2c(F)cccc2Cl)c2cc(C(=O)NCc3c(F)cc(F)cc3F)ccc21 (racemic)
[3]; filed as activator
  Activity: 102%

## O=C(NCc1ccco1)c1ccc2[nH]c(=O)n(Cc3ccccc3)c(=O)c2c1
[1]
  Activity: 0%

## CC1(C)C(=O)N(Cc2ccccc2F)c2cc(C(=O)NCc3c(F)cc(F)cc3F)ccc21
[3]; filed as activator
  Activity: 116%

## CC1Cc2ccc(C(=O)NCc3c(F)cc(F)cc3F)cc2N(Cc2cc(F)cc(F)c2)S1(=O)=O (racemic)
[3]; filed as activator
  Activity: 40%
